Data from article PMC5114172 (Journal of applied toxicology : JAT, 2016).

Legend:
Test in all cases: IL-1β secretion assay
PBMCs = format: cell-based, human
Procedure, shortened: (§1)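 NK cells, MD-PBMCs, PBMCs or granulocytes (1.5 million/mL) or PBMC+granulocytes (0.75 million/mL each), per donor, exposed 24 h, 48 h or 6 days to 0.05–5 μM test compound diluted from DMSO stock, with DMSO controls. Supernatants kept at −70 °C. IL-1β by sandwich ELISA: HRP detection antibody, acid-stopped substrate, A450 against standards. Detection limit 3 pg/mL; triplicates; ANOVA then t test versus control, p<0.05.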

[1] = test system: highly purified human NKs; format: cell-based; conditions: for Interleukin 1 beta secreted: NK
Procedure, shortened: as §1

Granulocytes = format: cell-based, human
Procedure, shortened: as §1

**Q.** What does the source list for `CCC[CH2][Sn][CH2]CCC` [DBT, Dibutyltin]?
**A.** Interleukin 1 beta secreted (PBMCs; donor F159, 48 h, 0.5 μM DBT): 1099 ± 93 ng/mL; Interleukin 1 beta secreted (PBMCs; donor F159, 48 h, 1 μM DBT): 1246 ± 9 ng/mL; Interleukin 1 beta secreted (PBMCs; donor F159, 48 h, 2.5 μM DBT): 532 ± 101 ng/mL; Interleukin 1 beta secreted (PBMCs; donor F159, 48 h, 5 μM DBT): 565 ± 15 ng/mL; Interleukin 1 beta secreted (PBMCs; donor F159, 6 day, 0.05 μM DBT): 210 ± 62 ng/mL; Interleukin 1 beta secreted (PBMCs; donor F159, 6 day, 0.1 μM DBT): 236 ± 10 ng/mL; Interleukin 1 beta secreted (PBMCs; donor F159, 6 day, 0.25 μM DBT): 507 ± 21 ng/mL; Interleukin 1 beta secreted (PBMCs; donor F159, 6 day, 0.5 μM DBT): 229 ± 7 ng/mL; Interleukin 1 beta secreted (PBMCs; donor F159, 6 day, 1 μM DBT): 256 ± 12 ng/mL; Interleukin 1 beta secreted (PBMCs; donor F159, 6 day, 2.5 μM DBT): 52 ± 1 ng/mL; Interleukin 1 beta secreted (PBMCs; donor F159, 6 day, 5 μM DBT): 51 ± 9 ng/mL; Interleukin 1 beta secreted (PBMCs; donor F173, 24 h, 0.05 μM DBT): 7.072 ± 0.935 ng/mL; Interleukin 1 beta secreted (PBMCs; donor F173, 24 h, 0.1 μM DBT): 8.1 ± 0.822 ng/mL; Interleukin 1 beta secreted (PBMCs; donor F173, 24 h, 0.25 μM DBT): 4.443 ± 0.405 ng/mL; Interleukin 1 beta secreted (PBMCs; donor F173, 24 h, 0.5 μM DBT): 20.063 ± 1.077 ng/mL; Interleukin 1 beta secreted (PBMCs; donor F173, 24 h, 1 μM DBT): 9.989 ± 0.155 ng/mL; Interleukin 1 beta secreted (PBMCs; donor F173, 24 h, 2.5 μM DBT): 3.813 ± 0.058 ng/mL; Interleukin 1 beta secreted (PBMCs; donor F173, 24 h, 5 μM DBT): 2.517 ± 0.073 ng/mL; Interleukin 1 beta secreted (PBMCs; donor F173, 48 h, 0.05 μM DBT): 614 ± 63 ng/mL; Interleukin 1 beta secreted (PBMCs; donor F173, 48 h, 0.1 μM DBT): 500 ± 41 ng/mL; Interleukin 1 beta secreted (PBMCs; donor F173, 48 h, 0.25 μM DBT): 425 ± 20 ng/mL; Interleukin 1 beta secreted (PBMCs; donor F173, 48 h, 0.5 μM DBT): 745 ± 36 ng/mL; Interleukin 1 beta secreted (PBMCs; donor F173, 48 h, 1 μM DBT): 2064 ± 194 ng/mL; Interleukin 1 beta secreted (PBMCs; donor F173, 48 h, 2.5 μM DBT): 591 ± 32 ng/mL; Interleukin 1 beta secreted (PBMCs; donor F173, 48 h, 5 μM DBT): 478 ± 32 ng/mL; Interleukin 1 beta secreted (PBMCs; donor F173, 6 day, 0.05 μM DBT): 465 ± 151 ng/mL; Interleukin 1 beta secreted (PBMCs; donor F173, 6 day, 0.1 μM DBT): 398 ± 28 ng/mL; Interleukin 1 beta secreted (PBMCs; donor F173, 6 day, 0.25 μM DBT): 453 ± 16 ng/mL; Interleukin 1 beta secreted (PBMCs; donor F173, 6 day, 0.5 μM DBT): 932 ± 8 ng/mL; Interleukin 1 beta secreted (PBMCs; donor F173, 6 day, 1 μM DBT): 690 ± 15 ng/mL; Interleukin 1 beta secreted (PBMCs; donor F173, 6 day, 2.5 μM DBT): 181 ± 8 ng/mL; Interleukin 1 beta secreted (PBMCs; donor F173, 6 day, 5 μM DBT): 145 ± 2 ng/mL; average of the maximum fold increase in IL-β secretion ([1]; NK cells, 24 h, across donors): 3.5 fold; fold increase in IL-1β secretion ([1]; NK cells, donor KB169, 0.05 μM (50 nM) DBT): 7.9 fold; fold increase in IL-1β secretion ([1]; NK cells, donor KB169, 0.1 μM (100 nM) DBT): 6.0 fold; Interleukin 1 beta secreted ([1]; donor KB130, 24 h, 0.05 μM DBT): 386 ± 41 pg/mL; Interleukin 1 beta secreted ([1]; donor KB130, 24 h, 0.1 μM DBT): 116 ± 27 pg/mL; Interleukin 1 beta secreted ([1]; donor KB130, 24 h, 0.25 μM DBT): 17 ± 20 pg/mL; Interleukin 1 beta secreted ([1]; donor KB130, 48 h, 0.05 μM DBT): 1372 ± 481 pg/mL; Interleukin 1 beta secreted ([1]; donor KB130, 48 h, 0.1 μM DBT): 298 ± 65 pg/mL; Interleukin 1 beta secreted ([1]; donor KB130, 48 h, 0.25 μM DBT): 139 ± 46 pg/mL; Interleukin 1 beta secreted ([1]; donor KB130, 6 day, 0.05 μM DBT): 782 ± 35 pg/mL; Interleukin 1 beta secreted ([1]; donor KB130, 6 day, 0.1 μM DBT): 550 ± 21 pg/mL; Interleukin 1 beta secreted ([1]; donor KB130, 6 day, 0.25 μM DBT): 142 ± 27 pg/mL; Interleukin 1 beta secreted ([1]; donor KB130, 6 day, 0.5 μM DBT): 46 ± 53 pg/mL; Interleukin 1 beta secreted ([1]; donor KB155, 24 h, 0.05 μM DBT): 2965 ± 1004 pg/mL; Interleukin 1 beta secreted ([1]; donor KB155, 24 h, 0.1 μM DBT): 2771 ± 70 pg/mL; Interleukin 1 beta secreted ([1]; donor KB155, 24 h, 0.25 μM DBT): 779 ± 25 pg/mL; Interleukin 1 beta secreted ([1]; donor KB155, 24 h, 0.5 μM DBT): 28 ± 23 pg/mL; Interleukin 1 beta secreted ([1]; donor KB155, 48 h, 0.05 μM DBT): 5235 ± 531 pg/mL; Interleukin 1 beta secreted ([1]; donor KB155, 48 h, 0.1 μM DBT): 4588 ± 130 pg/mL; Interleukin 1 beta secreted ([1]; donor KB155, 48 h, 0.25 μM DBT): 1598 ± 450 pg/mL; Interleukin 1 beta secreted ([1]; donor KB155, 48 h, 0.5 μM DBT): 130 ± 39 pg/mL; Interleukin 1 beta secreted ([1]; donor KB155, 6 day, 0.05 μM DBT): 1625 ± 164 pg/mL; Interleukin 1 beta secreted ([1]; donor KB155, 6 day, 0.1 μM DBT): 1572 ± 245 pg/mL; Interleukin 1 beta secreted ([1]; donor KB155, 6 day, 0.25 μM DBT): 960 ± 152 pg/mL; Interleukin 1 beta secreted ([1]; donor KB155, 6 day, 0.5 μM DBT): 138 ± 43 pg/mL; Interleukin 1 beta secreted ([1]; donor KB169, 24 h, 0.05 μM DBT): 1551 ± 25 pg/mL; Interleukin 1 beta secreted ([1]; donor KB169, 24 h, 0.1 μM DBT): 1173 ± 69 pg/mL; Interleukin 1 beta secreted ([1]; donor KB169, 24 h, 0.25 μM DBT): 796 ± 137 pg/mL; Interleukin 1 beta secreted ([1]; donor KB169, 24 h, 0.5 μM DBT): 114 ± 21 pg/mL; Interleukin 1 beta secreted ([1]; donor KB169, 48 h, 0.05 μM DBT): 341 ± 10 pg/mL; Interleukin 1 beta secreted ([1]; donor KB169, 48 h, 0.1 μM DBT): 367 ± 53 pg/mL; Interleukin 1 beta secreted ([1]; donor KB169, 48 h, 0.25 μM DBT): 262 ± 14 pg/mL; Interleukin 1 beta secreted ([1]; donor KB169, 6 day, 0.05 μM DBT): 453 ± 91 pg/mL; Interleukin 1 beta secreted ([1]; donor KB169, 6 day, 0.1 μM DBT): 602 ± 257 pg/mL; Interleukin 1 beta secreted ([1]; donor KB169, 6 day, 0.25 μM DBT): 511 ± 227 pg/mL; Interleukin 1 beta secreted ([1]; donor KB169, 6 day, 0.5 μM DBT): 157 ± 61 pg/mL; Secretion of IL-1β (Granulocytes; 4 donors, 24 h, any of the conditions tested, limit of detection): ≤ 3 pg/mL; average of the maximum fold increase in IL-β secretion (Granulocytes; 24 h, across donors): 3.7 fold; change in IL-1β secretion (Granulocytes; 48 h, 0.25–5 μM DBT, cells from 3 of the 4 donors): increases
